Measurements taken from PMC9064604 (RSC Advances, 2019).
Where two headings read alike, the source gives them in different places.

Experiments:
[1] = tested on: human colorectal adenocarcinoma HT-29; experiment: Cell viability assay; format: cell-based; conditions: read-out: IC50 HT-29, dark
murine melanoma B16-F10 = experiment: Cell viability assay; format: cell-based; conditions: read-out: IC50 B16-F10, dark
A549 cells = experiment: Quantification of cellular uptake by LC-MS/MS; format: cell-based, human
Outline: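 A549 cells (1.2 × 10⁵/well) adhered overnight, then received 3 μM test compound. Medium was removed immediately or after 1, 3, 6, 12 or 24 h in the dark at 37 °C/5% CO₂. Cells were washed with PBS/1.5% DMSO, scraped into acetonitrile, sonicated and centrifuged. Extracts were quantified by LC-MS/MS against external standards (0.02–0.25 μM in A549 extract). Per-cell concentration assumed 1.7 pL cell volume; n = 4, mean ± SEM.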

[2] = tested on: triple negative human breast adenocarcinoma MDA-MB-231; experiment: Cell viability assay; format: cell-based; conditions: MDA-MB-231, 72 h, read-out: IC50 MDA-MB-231, dark
[3] = tested on: human alveolar adenocarcinoma A549; experiment: Cell viability assay; format: cell-based; conditions: A549, 72 h, read-out: IC50 A549, dark
[4] = tested on: human colon adenocarcinoma Caco-2; experiment: Cell viability assay; format: cell-based; conditions: Caco-2, 72 h, read-out: IC50 Caco-2, dark

`Cc1cc(-c2ccccc2)c2ccc3c(-c4ccccc4)cc(C)nc3c2n1` [BC, bathocuproine] was tested, and the IC50 ([1]; Homo sapiens, HT-29, 72 h) was greater than 100 µM, the IC50 (murine melanoma B16-F10; Mus musculus, B16-F10, 72 h) was greater than 100 µM and the “maximum cellular concentration per cell” value (A549 cells; 3 μM, A549, assuming average cell volume of 1.7 pL and homogeneous distribution) was 2000 μM per cell. The “time at which cellular uptake was optimal / plateaued” value (A549 cells; A549, 3 μM) was 3 h, the IC50 [2] was greater than 100 µM and the IC50 [3] was greater than 100 µM. It also gave an IC50 [4] greater than 100 µM.
`N.N.[Cl][Pt][Cl]` [Cisplatin, cisplatin] gave an IC50 ([1]; dark, 72 h, WST-1, mean ± SEM) greater than 100 µM and an IC50 (murine melanoma B16-F10; dark, 72 h, WST-1, mean ± SEM) of 7.7 ± 0.2 µM.
Work on `c1ccc(-c2ccccn2)nc1` [bipy, 2,2′-bipyridine] yielded an IC50 ([1]; Homo sapiens, HT-29, 72 h) greater than 100 µM, an IC50 (murine melanoma B16-F10; Mus musculus, B16-F10, 72 h) greater than 100 µM and an IC50 [2] of 37.5 ± 0.14 µM. It also gave an IC50 [3] greater than 100 µM and an IC50 [4] greater than 100 µM.
